Assay results published in ChEMBL document CHEMBL1629622, “Isolation of VanB-type Enterococcus faecalis strains from nosocomial infections: first report of the isolation and identification of the pheromone-responsive plasmids pMG2200, Encoding VanB-type vancomycin resistance and a Bac41-type bacteriocin, and pMG2201, encoding erythromycin resistance and …” (2009).
In brackets after ≈: the same amount, converted by molar mass.

Columns and labels:
Assay type in all cases: functional
Enterococcus faecalis [1] = test: Antimicrobial activity against Enterococcus faecalis NKH10 harboring pMG2200-like and pMG2201-like plasmids after 24 hrs by agar dilution method
How it was run: (§1)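 Agar dilution MICs on clinical E. faecalis isolates. Overnight Mueller-Hinton broth culture diluted 100-fold; ~5 × 10^5 cells inoculated onto Mueller-Hinton medium holding a concentration series of each drug. Incubated at 37°C and read at 24 h. Testing and interpretation follow CLSI (NCCLS) standards, with E. faecium ATCC 9790 as control strain.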

Enterococcus faecalis [2] = test: Antimicrobial activity against Enterococcus faecalis NKH12 harboring pMG2200-like and pMG2201-like plasmids after 24 hrs by agar dilution method; how it was run: as §1
Enterococcus faecalis [3] = test: Antimicrobial activity against Enterococcus faecalis NKH8 harboring pMG2200-like and pMG2201-like plasmids after 24 hrs by agar dilution method; how it was run: as §1
Enterococcus faecalis [4] = test: Antimicrobial activity against Enterococcus faecalis NKH1 harboring pMG2200-like plasmid after 24 hrs by agar dilution method; how it was run: as §1
Enterococcus faecalis [5] = test: Antimicrobial activity against Enterococcus faecalis NKH18 harboring pMG2200-like and pMG2201-like plasmids after 24 hrs by agar dilution method; how it was run: as §1
Enterococcus faecalis [6] = test: Antimicrobial activity against Enterococcus faecalis NKH17 harboring pMG2200-like plasmid after 24 hrs by agar dilution method; how it was run: as §1
Enterococcus faecalis [7] = test: Antimicrobial activity against Enterococcus faecalis NKH6 harboring pMG2200-like and pMG2201-like plasmids after 24 hrs by agar dilution method; how it was run: as §1
Enterococcus faecalis [8] = test: Antimicrobial activity against Enterococcus faecalis NKH14 harboring pMG2200-like and pMG2201-like plasmids after 24 hrs by agar dilution method; how it was run: as §1
Enterococcus faecalis [9] = test: Antimicrobial activity against Enterococcus faecalis NKH2 harboring pMG2200-like and pMG2201-like plasmids after 24 hrs by agar dilution method; how it was run: as §1
Enterococcus faecalis [10] = test: Antimicrobial activity against Enterococcus faecalis NKH4 harboring pMG2200-like and pMG2201-like plasmids after 24 hrs by agar dilution method; how it was run: as §1
Enterococcus faecalis [11] = test: Antimicrobial activity against Enterococcus faecalis NKH13 harboring pMG2200-like and pMG2201-like plasmids after 24 hrs by agar dilution method; how it was run: as §1
Enterococcus faecalis [12] = test: Antimicrobial activity against Enterococcus faecalis NKH5 harboring pMG2200-like plasmid after 24 hrs by agar dilution method; how it was run: as §1
Enterococcus faecalis [13] = test: Antimicrobial activity against Enterococcus faecalis NKH16 harboring pMG2200-like plasmid after 24 hrs by agar dilution method; how it was run: as §1
Enterococcus faecalis [14] = test: Antimicrobial activity against Enterococcus faecalis NKH9 harboring pMG2200-like and pMG2201-like plasmids after 24 hrs by agar dilution method; how it was run: as §1
Enterococcus faecalis [15] = test: Antimicrobial activity against Enterococcus faecalis NKH7 harboring pMG2200-like plasmid after 24 hrs by agar dilution method; how it was run: as §1
Enterococcus faecalis [16] = test: Antimicrobial activity against Enterococcus faecalis NKH3 harboring pMG2200-like and pMG2201-like plasmids after 24 hrs by agar dilution method; how it was run: as §1
Enterococcus faecalis [17] = test: Antimicrobial activity against Enterococcus faecalis NKH15 harboring pMG2200-like and pMG2201-like plasmids after 24 hrs by agar dilution method; how it was run: as §1
Enterococcus faecalis [18] = test: Antimicrobial activity against Enterococcus faecalis NKH11 harboring pMG2200-like plasmid after 24 hrs by agar dilution method; how it was run: as §1

| Compound | MIC (Enterococcus faecalis [1]; NKH10, 24 h) [µg/mL] | MIC (Enterococcus faecalis [2]; NKH12, 24 h) [µg/mL] | MIC (Enterococcus faecalis [3]; NKH8, 24 h) [µg/mL] | MIC (Enterococcus faecalis [4]; NKH1, 24 h) [µg/mL] | MIC (Enterococcus faecalis [5]; NKH18, 24 h) [µg/mL] | MIC (Enterococcus faecalis [6]; NKH17, 24 h) [µg/mL] | MIC (Enterococcus faecalis [7]; NKH6, 24 h) [µg/mL] | MIC (Enterococcus faecalis [8]; NKH14, 24 h) [µg/mL] | MIC (Enterococcus faecalis [9]; NKH2, 24 h) [µg/mL] | MIC (Enterococcus faecalis [10]; NKH4, 24 h) [µg/mL] | MIC (Enterococcus faecalis [11]; NKH13, 24 h) [µg/mL] | MIC (Enterococcus faecalis [12]; NKH5, 24 h) [µg/mL] | MIC (Enterococcus faecalis [13]; NKH16, 24 h) [µg/mL] | MIC (Enterococcus faecalis [14]; NKH9, 24 h) [µg/mL] | MIC (Enterococcus faecalis [15]; NKH7, 24 h) [µg/mL] | MIC (Enterococcus faecalis [16]; NKH3, 24 h) [µg/mL] | MIC (Enterococcus faecalis [17]; NKH15, 24 h) [µg/mL] | MIC (Enterococcus faecalis [18]; NKH11, 24 h) [µg/mL] | also measured |
| --- | --- | --- | --- | --- | --- | --- | --- | --- | --- | --- | --- | --- | --- | --- | --- | --- | --- | --- | --- |
| O=C(O)c1cn(C2CC2)c2cc(N3CCNCC3)c(F)cc2c1=O [CIPROFLOXACIN] | 64 (≈ 193 µM) | 64 (≈ 193 µM) | 64 (≈ 193 µM) | 64 (≈ 193 µM) | 64 (≈ 193 µM) | 64 (≈ 193 µM) | 64 (≈ 193 µM) | 64 (≈ 193 µM) | 64 (≈ 193 µM) | 64 (≈ 193 µM) | 64 (≈ 193 µM) | 64 (≈ 193 µM) | 64 (≈ 193 µM) | 64 (≈ 193 µM) | 64 (≈ 193 µM) | 64 (≈ 193 µM) | 64 (≈ 193 µM) | 64 (≈ 193 µM) | – |
| CC[C@H]1OC(=O)[C@H](C)[C@@H](O[C@H]2C[C@@](C)(OC)[C@@H](O)[C@H](C)O2)[C@H](C)[C@@H](O[C@@H]2O[C@H](C)C[C@H](N(C)C)[C@H]2O)[C@](C)(O)C[C@@H](C)C(=O)[C@H](C)[C@@H](O)[C@]1(C)O [ERYTHROMYCIN] | > 1020 | > 1020 | > 1020 | 0.25 (≈ 0.341 µM) | > 1020 | 0.125 (≈ 0.17 µM) | > 1020 | > 1020 | > 1020 | > 1020 | > 1020 | 0.125 (≈ 0.17 µM) | 0.125 (≈ 0.17 µM) | > 1020 | 0.125 (≈ 0.17 µM) | > 1020 | > 1020 | 0.125 (≈ 0.17 µM) | – |
| NC[C@H]1O[C@H](O[C@H]2[C@H](O)[C@@H](O[C@H]3O[C@H](CO)[C@@H](O)[C@H](N)[C@H]3O)[C@H](N)C[C@@H]2N)[C@H](O)[C@@H](O)[C@@H]1O [KANAMYCIN] | > 1020 | > 1020 | > 1020 | > 1020 | > 1020 | > 1020 | > 1020 | > 1020 | > 1020 | > 1020 | > 1020 | > 1020 | > 1020 | > 1020 | > 1020 | > 1020 | > 1020 | > 1020 | – |
| CN[C@@H]1[C@H](O[C@H]2[C@H](O[C@H]3[C@H](O)[C@@H](O)[C@H](N=C(N)N)[C@@H](O)[C@@H]3N=C(N)N)O[C@@H](C)[C@]2(O)C=O)O[C@@H](CO)[C@H](O)[C@H]1O [STREPTOMYCIN] | 32 (≈ 55 µM) | 32 (≈ 55 µM) | 32 (≈ 55 µM) | 32 (≈ 55 µM) | 32 (≈ 55 µM) | 32 (≈ 55 µM) | 32 (≈ 55 µM) | 32 (≈ 55 µM) | 32 (≈ 55 µM) | 32 (≈ 55 µM) | 32 (≈ 55 µM) | 32 (≈ 55 µM) | 32 (≈ 55 µM) | 32 (≈ 55 µM) | 32 (≈ 55 µM) | 32 (≈ 55 µM) | 32 (≈ 55 µM) | 32 (≈ 55 µM) | – |
| CN(C)[C@@H]1C(O)=C(C(N)=O)C(=O)[C@@]2(O)C(O)=C3C(=O)c4c(O)cccc4[C@@](C)(O)[C@H]3C[C@@H]12 [TETRACYCLINE] | 64 (≈ 144 µM) | 64 (≈ 144 µM) | 64 (≈ 144 µM) | 64 (≈ 144 µM) | 32 (≈ 72 µM) | 32 (≈ 72 µM) | 64 (≈ 144 µM) | 64 (≈ 144 µM) | 64 (≈ 144 µM) | 32 (≈ 72 µM) | 64 (≈ 144 µM) | 64 (≈ 144 µM) | 32 (≈ 72 µM) | 64 (≈ 144 µM) | 64 (≈ 144 µM) | 32 (≈ 72 µM) | 32 (≈ 72 µM) | 64 (≈ 144 µM) | – |
| CN[C@H](CC(C)C)C(=O)N[C@H]1C(=O)N[C@@H](CC(N)=O)C(=O)N[C@H]2C(=O)N[C@H]3C(=O)N[C@H](C(=O)N[C@H](C(=O)O)c4cc(O)cc(O)c4-c4cc3ccc4O)[C@H](O)c3ccc(c(Cl)c3)Oc3cc2cc(c3O[C@@H]2O[C@H](CO)[C@@H](O)[C@H](O)[C@H]2O[C@H]2C[C@](C)(N)[C@H](O)[C@H](C)O2)Oc2ccc(cc2Cl)[C@H]1O [VANCOMYCIN] | 256 (≈ 177 µM) | 256 (≈ 177 µM) | 256 (≈ 177 µM) | 128 (≈ 88.3 µM) | – | 32 (≈ 22.1 µM) | – | 256 (≈ 177 µM) | 256 (≈ 177 µM) | – | 256 (≈ 177 µM) | – | – | 256 (≈ 177 µM) | – | – | – | – | – |
| GENTAMICIN | – | – | – | – | – | – | – | – | – | – | – | – | – | – | – | – | – | – | MIC (Enterococcus faecalis [1]): > 1020 µg/mL; MIC (Enterococcus faecalis [2]): > 1020 µg/mL; MIC (Enterococcus faecalis [3]): > 1020 µg/mL; MIC (Enterococcus faecalis [4]): > 1020 µg/mL; MIC (Enterococcus faecalis [5]): > 1020 µg/mL; MIC (Enterococcus faecalis [6]): > 1020 µg/mL; MIC (Enterococcus faecalis [7]): > 1020 µg/mL; MIC (Enterococcus faecalis [8]): > 1020 µg/mL; MIC (Enterococcus faecalis [9]): > 1020 µg/mL; MIC (Enterococcus faecalis [10]): > 1020 µg/mL; MIC (Enterococcus faecalis [11]): > 1020 µg/mL; MIC (Enterococcus faecalis [12]): > 1020 µg/mL; MIC (Enterococcus faecalis [13]): > 1020 µg/mL; MIC (Enterococcus faecalis [14]): 1020 µg/mL; MIC (Enterococcus faecalis [15]): > 1020 µg/mL; MIC (Enterococcus faecalis [16]): > 1020 µg/mL; MIC (Enterococcus faecalis [17]): > 1020 µg/mL; MIC (Enterococcus faecalis [18]): > 1020 µg/mL |
